# Data: ChEMBL document CHEMBL4689842, “EUbOPEN Chemogenomics Library wave 1” (2021)
# Where “and” joins values, the source holds several entries; their conditions need not be identical. Equal entries are not always repeated.
# Tested on: Fibroblast
# Test: Multiplex assay against human fibroblast
# Format: toxicity, cell-based
# Summary of the method: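 Compound was added to live cells that had been stained at seeding with Hoechst33342, BioTracker Green Microtubule Cytoskeleton Dye, MitoTracker Red and Annexin V Alexa Fluor 680, and imaging followed on a CQ1 microscope at 37°C and 5% CO2. CellPathfinder machine-learning gating divided cells into Hoechst high-intensity objects or normal cells, normal cells into healthy, pyknosed or fragmented nuclei, and pyknosed cells into mitotic or apoptotic. Tubulin, mitochondrial-mass and membrane-permeability phenotypes are per cents of healthy-nucleus cells.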
# [1] = 12 h, 1 µM, compound concentration 1 uM, replicate 1
# [2] = 12 h, 1 µM, compound concentration 1 uM, replicate 2
# [3] = 12 h, 10 µM, compound concentration 10 uM, replicate 1
# [4] = 12 h, 10 µM, compound concentration 10 uM, replicate 2
# [5] = 24 h, 1 µM, compound concentration 1 uM, replicate 1
# [6] = 24 h, 1 µM, compound concentration 1 uM, replicate 2
# [7] = 24 h, 10 µM, compound concentration 10 uM, replicate 1
# [8] = 24 h, 10 µM, compound concentration 10 uM, replicate 2
# [9] = 48 h, 1 µM, compound concentration 1 uM, replicate 1
# [10] = 48 h, 1 µM, compound concentration 1 uM, replicate 2
# [11] = 48 h, 10 µM, compound concentration 10 uM, replicate 1
# [12] = 48 h, 10 µM, compound concentration 10 uM, replicate 2
smiles,measurement,setting,value
Nc1c(C(=O)NCc2ccc(C(=O)NCCCC3CCCCC3)cc2)cnn1-c1ccccc1 [SR-318],Population Apoptotic (%),[1],63% and 53% and 61%
same,Population Fragmented Nuclei (%),[1],20% and 26%
same,Population Healthy Nuclei (%),[1],41% and 34%
same,Population Hoechst High Intensity Objects (%),[1],10% and 11%
same,Population Membrane Permeable-Phenotype (%),[1],34% and 21% and 18%
same,Population Mitochondria Different-Phenotype (%),[1],6% and 7% and 9%
same,Population Mitotic Cells (%),[1],36% and 46% and 38%
same,Population Normal (%),[1],89% and 88%
same,Population Pyknosed Nuclei (%),[1],38% and 44%
same,Population Tubulin-Different-Phenotype (%),[1],46% and 39% and 51%
same,Total Cell Count,[1],128 and 123 and 142
same,Population Fragmented Nuclei (%),[2],9% and 5% and 3%
same,Population Healthy Nuclei (%),[2],83% and 75% and 91%
same,Population Membrane Permeable-Phenotype (%),[2],6% and 5%
same,Population Mitochondria Different-Phenotype (%),[2],8%
same,Population Mitotic Cells (%),[2],50% and 87% and 100%
same,Population Normal (%),[2],95% and 73% and 96%
same,Population Tubulin-Different-Phenotype (%),[2],19% and 25% and 11%
same,Total Cell Count,[2],63 and 91 and 118
same,Population Apoptotic (%),[3],65% and 54% and 56%
same,Population Fragmented Nuclei (%),[3],20% and 24% and 14%
same,Population Healthy Nuclei (%),[3],29% and 33% and 37%
same,Population Hoechst High Intensity Objects (%),[3],8% and 10% and 20%
same,Population Mitochondria Different-Phenotype (%),[3],24% and 47% and 43%
same,Population Mitotic Cells (%),[3],34% and 45% and 43%
same,Population Normal (%),[3],91% and 89% and 79%
same,Population Pyknosed Nuclei (%),[3],50% and 42% and 47%
same,Population Tubulin-Different-Phenotype (%),[3],88% and 76% and 85%
same,Total Cell Count,[3],94 and 140 and 136
same,Population Apoptotic (%),[4],45% and 22% and 33%
same,Population Fragmented Nuclei (%),[4],17% and 15% and 12%
same,Population Healthy Nuclei (%),[4],69% and 58% and 72%
same,Population Mitochondria Different-Phenotype (%),[4],55% and 51% and 60%
same,Population Mitotic Cells (%),[4],54% and 77% and 66%
same,Population Normal (%),[4],92% and 98%
same,Population Pyknosed Nuclei (%),[4],13% and 25% and 15%
same,Population Tubulin-Different-Phenotype (%),[4],50% and 56% and 67%
same,Total Cell Count,[4],71 and 90 and 91
same,Population Apoptotic (%),[5],44% and 58% and 55%
same,Population Fragmented Nuclei (%),[5],17% and 19% and 22%
same,Population Healthy Nuclei (%),[5],46% and 43% and 44%
same,Population Hoechst High Intensity Objects (%),[5],8% and 6% and 10%
same,Population Membrane Permeable-Phenotype (%),[5],34% and 25% and 33%
same,Population Mitochondria Different-Phenotype (%),[5],6% and 4% and 12%
same,Population Mitotic Cells (%),[5],55% and 41% and 44%
same,Population Normal (%),[5],91% and 93% and 89%
same,Population Pyknosed Nuclei (%),[5],36% and 33%
same,Population Tubulin-Different-Phenotype (%),[5],44% and 31% and 60%
same,Total Cell Count,[5],137 and 115 and 142
same,Population Apoptotic (%),[6],25%
same,Population Fragmented Nuclei (%),[6],6% and 3% and 4%
same,Population Healthy Nuclei (%),[6],80% and 84% and 75%
same,Population Membrane Permeable-Phenotype (%),[6],8% and 5%
same,Population Mitochondria Different-Phenotype (%),[6],13% and 7%
same,Population Mitotic Cells (%),[6],75%
same,Population Normal (%),[6],94% and 97% and 77%
same,Population Pyknosed Nuclei (%),[6],13% and 11% and 19%
same,Population Tubulin-Different-Phenotype (%),[6],22% and 14% and 23%
same,Total Cell Count,[6],67 and 130 and 97
same,Population Apoptotic (%),[7],66% and 45% and 56%
same,Population Fragmented Nuclei (%),[7],15% and 18% and 29%
same,Population Healthy Nuclei (%),[7],43% and 47% and 39%
same,Population Hoechst High Intensity Objects (%),[7],16% and 12% and 11%
same,Population Mitochondria Different-Phenotype (%),[7],31% and 48% and 42%
same,Population Mitotic Cells (%),[7],33% and 54% and 43%
same,Population Normal (%),[7],83% and 87% and 88%
same,Population Pyknosed Nuclei (%),[7],40% and 33% and 30%
same,Population Tubulin-Different-Phenotype (%),[7],76% and 87% and 86%
same,Total Cell Count,[7],105 and 118 and 143
same,Population Apoptotic (%),[8],28% and 44% and 46%
same,Population Fragmented Nuclei (%),[8],13% and 17% and 14%
same,Population Healthy Nuclei (%),[8],65% and 62% and 66%
same,Population Membrane Permeable-Phenotype (%),[8],9% and 7% and 3%
same,Population Mitochondria Different-Phenotype (%),[8],58% and 57% and 66%
same,Population Mitotic Cells (%),[8],71% and 55% and 53%
same,Population Normal (%),[8],98% and 92%
same,Population Pyknosed Nuclei (%),[8],21% and 20% and 18%
same,Population Tubulin-Different-Phenotype (%),[8],41% and 30% and 61%
same,Total Cell Count,[8],104 and 67 and 97
same,Population Apoptotic (%),[9],73% and 50% and 47%
same,Population Fragmented Nuclei (%),[9],32% and 28% and 24%
same,Population Healthy Nuclei (%),[9],43% and 48% and 60%
same,Population Hoechst High Intensity Objects (%),[9],14% and 12%
same,Population Membrane Permeable-Phenotype (%),[9],22% and 21% and 16%
same,Population Mitochondria Different-Phenotype (%),[9],2% and 7%
same,Population Mitotic Cells (%),[9],26% and 50% and 52%
same,Population Normal (%),[9],85% and 87%
same,Population Pyknosed Nuclei (%),[9],24% and 22% and 15%
same,Population Tubulin-Different-Phenotype (%),[9],20% and 37% and 36%
same,Total Cell Count,[9],109 and 153 and 141
same,Population Apoptotic (%),[10],100% and 83%
same,Population Fragmented Nuclei (%),[10],22% and 27% and 14%
same,Population Healthy Nuclei (%),[10],73% and 71% and 81%
same,Population Hoechst High Intensity Objects (%),[10],16% and 13% and 11%
same,Population Membrane Permeable-Phenotype (%),[10],18% and 13%
same,Population Mitochondria Different-Phenotype (%),[10],5% and 4%
same,Population Mitotic Cells (%),[10],0% and 16%
same,Population Normal (%),[10],83% and 86% and 88%
same,Population Tubulin-Different-Phenotype (%),[10],28% and 40% and 26%
same,Total Cell Count,[10],116 and 115 and 159
same,Population Apoptotic (%),[11],71% and 75% and 64%
same,Population Fragmented Nuclei (%),[11],36% and 33%
same,Population Healthy Nuclei (%),[11],43% and 45% and 41%
same,Population Hoechst High Intensity Objects (%),[11],20% and 19% and 17%
same,Population Membrane Permeable-Phenotype (%),[11],12% and 4% and 3%
same,Population Mitochondria Different-Phenotype (%),[11],40% and 45% and 36%
same,Population Mitotic Cells (%),[11],28% and 25% and 35%
same,Population Normal (%),[11],79% and 80% and 82%
same,Population Pyknosed Nuclei (%),[11],19% and 21% and 25%
same,Population Tubulin-Different-Phenotype (%),[11],81% and 83% and 82%
same,Total Cell Count,[11],92 and 116 and 150
same,Population Fragmented Nuclei (%),[12],28% and 31% and 23%
same,Population Healthy Nuclei (%),[12],66% and 63% and 71%
same,Population Hoechst High Intensity Objects (%),[12],9% and 3%
same,Population Membrane Permeable-Phenotype (%),[12],9% and 6%
same,Population Mitochondria Different-Phenotype (%),[12],13% and 23% and 16%
same,Population Mitotic Cells (%),[12],83% and 50% and 85%
same,Population Normal (%),[12],90% and 96%
same,Population Pyknosed Nuclei (%),[12],5% and 4%
same,Population Tubulin-Different-Phenotype (%),[12],68% and 86%
same,Total Cell Count,[12],121 and 148 and 157
CC(C)C(=O)Nc1n[nH]c2cc(-c3cccc(NS(=O)(=O)C4CC4)c3)ccc12,Population Apoptotic (%),[1],85% and 80%
same,Population Fragmented Nuclei (%),[1],36% and 25%
same,Population Healthy Nuclei (%),[1],36% and 58%
same,Population Hoechst High Intensity Objects (%),[1],13% and 11%
same,Population Membrane Permeable-Phenotype (%),[1],8% and 7%
same,Population Mitochondria Different-Phenotype (%),[1],0% and 6%
same,Population Mitotic Cells (%),[1],14% and 20%
same,Population Normal (%),[1],86% and 88%
same,Population Pyknosed Nuclei (%),[1],26%
same,Population Tubulin-Different-Phenotype (%),[1],6% and 2%
same,Total Cell Count,[1],151 and 184
same,Population Apoptotic (%),[2],100% and 50%
same,Population Fragmented Nuclei (%),[2],56% and 43%
same,Population Healthy Nuclei (%),[2],38% and 40%
same,Population Hoechst High Intensity Objects (%),[2],34% and 18%
same,Population Normal (%),[2],65% and 81%
same,Population Pyknosed Nuclei (%),[2],6% and 15%
same,Population Tubulin-Different-Phenotype (%),[2],15% and 30%
same,Total Cell Count,[2],76 and 79
same,Population Apoptotic (%),[5],65% and 60%
same,Population Fragmented Nuclei (%),[5],40% and 28%
same,Population Healthy Nuclei (%),[5],42% and 54%
same,Population Hoechst High Intensity Objects (%),[5],8% and 9%
same,Population Membrane Permeable-Phenotype (%),[5],17% and 7%
same,Population Mitochondria Different-Phenotype (%),[5],1% and 2%
same,Population Mitotic Cells (%),[5],34% and 39%
same,Population Normal (%),[5],91% and 90%
same,Population Pyknosed Nuclei (%),[5],17%
same,Population Tubulin-Different-Phenotype (%),[5],8% and 4%
same,Total Cell Count,[5],144 and 207
same,Population Apoptotic (%),[6],42% and 33%
same,Population Fragmented Nuclei (%),[6],47% and 51%
same,Population Healthy Nuclei (%),[6],41% and 36%
same,Population Hoechst High Intensity Objects (%),[6],23% and 22%
same,Population Membrane Permeable-Phenotype (%),[6],15% and 11%
same,Population Mitochondria Different-Phenotype (%),[6],15% and 0%
same,Population Mitotic Cells (%),[6],57% and 66%
same,Population Normal (%),[6],76% and 77%
same,Population Pyknosed Nuclei (%),[6],11% and 12%
same,Population Tubulin-Different-Phenotype (%),[6],11% and 22%
same,Total Cell Count,[6],82 and 63
